Values after ≈ are worked out from the molar mass of the structure shown. Active and inactive are the calls of the source. The rule behind the calls is not given here.
Tests used:
Escherichia coli [1] = test: Antibacterial activity against Escherichia coli K10 after 14 to 16 hrs by broth dilution method; format: functional
Escherichia coli [2] = test: Antibacterial activity against Escherichia coli K12 after 14 to 16 hrs by broth dilution method; format: functional
Escherichia coli [3] = test: Antibacterial activity against Escherichia coli C921-61 after 14 to 16 hrs by broth dilution method; format: functional
Salmonella typhimurium = test: Antibacterial activity against Salmonella enterica serovar Typhimurium LT2 after 14 to 16 hrs by broth dilution method; format: functional, Salmonella enterica subsp. enterica serovar Typhimurium
Staphylococcus aureus [4] = test: Antibacterial activity against Staphylococcus aureus N315 after 14 to 16 hrs by broth dilution method; format: functional
In short: (§1)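 CLSI broth dilution in cation-adjusted Mueller-Hinton broth with serial twofold dilutions, with or without spermine or spermidine added. Overnight cultures were diluted in saline to OD600 0.1–0.12, and about 10^5 CFU were inoculated. Incubation was 14–16 h at 37°C. MIC was confirmed in three independent experiments. E. coli acrA mutants were tested with 1 mM spermine; P. aeruginosa isolates with 1 mM spermine or 20 mM spermidine.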

Staphylococcus aureus [5] = test: Antibacterial activity against Staphylococcus aureus Mu50 after 14 to 16 hrs by broth dilution method; format: functional
Staphylococcus aureus [6] = test: Antibacterial activity against Staphylococcus aureus ATCC 3556 after 14 to 16 hrs by broth dilution method; format: functional
Pseudomonas aeruginosa [7] = test: Antibacterial activity against Pseudomonas aeruginosa PAO1 after 14 to 16 hrs by broth dilution method; format: functional
Pseudomonas aeruginosa [8] = test: Antibacterial activity against Pseudomonas aeruginosa F4980 after 14 to 16 hrs by broth dilution method; format: functional; in short: as §1
Pseudomonas aeruginosa [9] = test: Antibacterial activity against Pseudomonas aeruginosa F66336 after 14 to 16 hrs by broth dilution method; format: functional
Pseudomonas aeruginosa [10] = test: Antibacterial activity against Pseudomonas aeruginosa H4563 after 14 to 16 hrs by broth dilution method; format: functional
Pseudomonas aeruginosa [11] = test: Antibacterial activity against Pseudomonas aeruginosa M22152 after 14 to 16 hrs by broth dilution method; format: functional; in short: as §1
Pseudomonas aeruginosa [12] = test: Antibacterial activity against Pseudomonas aeruginosa M37310 after 14 to 16 hrs by broth dilution method; format: functional
Pseudomonas aeruginosa [13] = test: Antibacterial activity against Pseudomonas aeruginosa M38100A after 14 to 16 hrs by broth dilution method; format: functional
Pseudomonas aeruginosa [14] = test: Antibacterial activity against Pseudomonas aeruginosa M38100B after 14 to 16 hrs by broth dilution method; format: functional
Pseudomonas aeruginosa [15] = test: Antibacterial activity against Pseudomonas aeruginosa T2095 after 14 to 16 hrs by broth dilution method; format: functional
Pseudomonas aeruginosa [16] = test: Antibacterial activity against Pseudomonas aeruginosa T5177 after 14 to 16 hrs by broth dilution method; format: functional; in short: as §1
Pseudomonas aeruginosa [17] = test: Antibacterial activity against Pseudomonas aeruginosa T6268 after 14 to 16 hrs by broth dilution method; format: functional
Pseudomonas aeruginosa [18] = test: Antibacterial activity against Pseudomonas aeruginosa T15464 after 14 to 16 hrs by broth dilution method; format: functional; in short: as §1
Pseudomonas aeruginosa [19] = test: Antibacterial activity against Pseudomonas aeruginosa PAO1 assessed as inhibition of bacterial population at 64 ug/ml after 48 hrs; format: functional, organism-based
In short: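 Population analysis: overnight 37°C cultures adjusted to 1 x 10^8 to 5 x 10^8 CFU/ml, diluted, 100 µl spread on LB plates with twofold serial dilutions of antibiotic with or without 1 mM spermine, plus LB alone; colonies counted after 48 h at 37°C; triplicate experiments.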

Pseudomonas aeruginosa [20] = test: Antibacterial activity against streptomycin-resistant Pseudomonas aeruginosa DK100 after 14 to 16 hrs by broth dilution method; format: functional; in short: as §1
Pseudomonas aeruginosa [21] = test: Antibacterial activity against streptomycin and gentamycin-resistant Pseudomonas aeruginosa DK101 containing oprD mutant after 14 to 16 hrs by broth dilution method; format: functional; in short: as §1
Pseudomonas aeruginosa [22] = test: Antibacterial activity against Pseudomonas aeruginosa DK101 containing pAU48 expressing oprD after 14 to 16 hrs by broth dilution method; format: functional
Escherichia coli [23] = test: Antibacterial activity against Escherichia coli W4573 assessed as inhibition of AcrAB efflux pump after 14 to 16 hrs by broth dilution method; format: functional
Escherichia coli [24] = test: Antibacterial activity against Escherichia coli N43 acrA mutant assessed as inhibition of AcrAB efflux pump after 14 to 16 hrs by broth dilution method; format: functional; in short: as §1
Escherichia coli [25] = test: Antibacterial activity against Escherichia coli N818 delta acrA mutant assessed as inhibition of AcrAB efflux pump after 14 to 16 hrs by broth dilution method; format: functional; in short: as §1
Staphylococcus aureus [26] = test: Antibacterial activity against Staphylococcus aureus Mu50 assessed as inhibition of bacterial population at 128 ug/ml after 48 hrs; format: functional, organism-based
Staphylococcus aureus [27] = test: Antibacterial activity against Staphylococcus aureus Mu50 assessed as inhibition of bacterial population at greater than 512 ug/ml after 48 hrs; format: functional, organism-based
Staphylococcus aureus [28] = test: Antibacterial activity against Staphylococcus aureus Mu50 at 20 ug/ml after 12 hrs by time kill assay; format: functional, organism-based
In short: (§2)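 Time-kill: overnight MH broth cultures were diluted in saline to OD600 0.08–0.12, and 1 x 10^5 to 5 x 10^5 CFU went into 1 ml MH broth with or without antibiotic and/or 1 mM spermine. Static incubation at 37°C. Timed 100 µl aliquots were plated on LB neat or after 10-fold dilutions, and colonies counted after 18–24 h at 37°C.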

Staphylococcus aureus [29] = test: Antibacterial activity against Staphylococcus aureus N315 at 20 ug/ml after 12 hrs by time kill assay; format: functional, organism-based; in short: as §2

`CC1(C)S[C@@H]2[C@H](NC(=O)C(C(=O)O)c3ccccc3)C(=O)N2[C@H]1C(=O)O` (stereo partly specified) [CARBENICILLIN] was tested. Which MIC (Escherichia coli [1]) did it give?
Its MIC is 32 µg/mL (≈ 84.6 µM).

What about the MIC (Escherichia coli [2]) of the same compound?
The MIC was 16 µg/mL (≈ 42.3 µM).

And the MIC (Escherichia coli [3])?
The MIC was 16 µg/mL (≈ 42.3 µM).

And the MIC (Salmonella typhimurium)?
The MIC was 8 µg/mL (≈ 21.1 µM).

What about the MIC (Staphylococcus aureus [4]) of the same compound?
Its MIC is 32 µg/mL (≈ 84.6 µM).

And the MIC (Staphylococcus aureus [5])?
Its MIC is ≥ 512 µg/mL.

What about the MIC (Staphylococcus aureus [6]) of the same compound?
Its MIC is 1 µg/mL (≈ 2.64 µM).

What about the MIC (Pseudomonas aeruginosa [7]) of the same compound?
The MIC was 64 µg/mL (≈ 169 µM).

What about the MIC (Pseudomonas aeruginosa [8]) of the same compound?
Its MIC is 256 µg/mL (≈ 677 µM).

What about the MIC (Pseudomonas aeruginosa [9]) of the same compound?
The MIC was 256 µg/mL (≈ 677 µM).

What about the MIC (Pseudomonas aeruginosa [10]) of the same compound?
Its MIC is > 1020 µg/mL.

And the MIC (Pseudomonas aeruginosa [11])?
The MIC was > 1020 µg/mL.

And the MIC (Pseudomonas aeruginosa [12])?
Its MIC is 1020 µg/mL (≈ 2710 µM).

And the MIC (Pseudomonas aeruginosa [13])?
The MIC was 16 µg/mL (≈ 42.3 µM).

What about the MIC (Pseudomonas aeruginosa [14]) of the same compound?
Its MIC is 1020 µg/mL (≈ 2710 µM).

And the MIC (Pseudomonas aeruginosa [15])?
The MIC was 256 µg/mL (≈ 677 µM).

And the MIC (Pseudomonas aeruginosa [16])?
Its MIC is > 1020 µg/mL.

And the MIC (Pseudomonas aeruginosa [17])?
The MIC was 16 µg/mL (≈ 42.3 µM).

And the MIC (Pseudomonas aeruginosa [18])?
The MIC was > 1020 µg/mL.

What about the Activity (Pseudomonas aeruginosa [19]) of the same compound?
Its Activity is “Active”.

What about the MIC (Pseudomonas aeruginosa [20]) of the same compound?
Its MIC is 64 µg/mL (≈ 169 µM).

What about the MIC (Pseudomonas aeruginosa [21]) of the same compound?
Its MIC is 64 µg/mL (≈ 169 µM).

What about the MIC (Pseudomonas aeruginosa [22]) of the same compound?
Its MIC is 64 µg/mL (≈ 169 µM).

What about the MIC (Escherichia coli [23]) of the same compound?
The MIC was 16 µg/mL (≈ 42.3 µM).

What about the MIC (Escherichia coli [24]) of the same compound?
Its MIC is 4 µg/mL (≈ 10.6 µM).

What about the MIC (Escherichia coli [25]) of the same compound?
The MIC was 2 µg/mL (≈ 5.29 µM).

How did the MIC (Escherichia coli [2]) turn out when `Cc1onc(-c2ccccc2)c1C(=O)N[C@@H]1C(=O)N2[C@@H]1SC(C)(C)[C@@H]2C(=O)O` [OXACILLIN] was run?
Its MIC is 512 µg/mL (≈ 1280 µM).

What about the MIC (Escherichia coli [3]) of the same compound?
Its MIC is 512 µg/mL (≈ 1280 µM).

What about the MIC (Salmonella typhimurium) of the same compound?
The MIC was 256 µg/mL (≈ 638 µM).

What about the MIC (Staphylococcus aureus [4]) of the same compound?
Its MIC is 16 µg/mL (≈ 39.9 µM).

What about the MIC (Staphylococcus aureus [5]) of the same compound?
Its MIC is 512 µg/mL (≈ 1280 µM).

What about the MIC (Staphylococcus aureus [6]) of the same compound?
The MIC was 0.12 µg/mL (≈ 0.299 µM).

What about the Activity (Staphylococcus aureus [26]) of the same compound?
The Activity was “inactive”.

And the Activity (Staphylococcus aureus [27])?
Its Activity is “Active”.

What about the Activity (Staphylococcus aureus [28]) of the same compound?
The Activity was “inactive”.

And the Activity (Staphylococcus aureus [29])?
Its Activity is “inactive”.
